{"source": "ChEMBL document CHEMBL1130251", "about": "“Enzymatic properties of the unnatural beta-L-enantiomers of 2',3'-dideoxyadenosine and 2',3'-didehydro-2',3'-dideoxyadenosine” (J Med Chem, 1997)", "proteins": {"B1": {"name": "Adenosine kinase (Toxoplasma gondii), Q9TVW2 (protein)", "chain": "MAVDSSNSATGPMRVFAIGNPILDLVAEVPSSFLDEFFLKRGDATLATPEQMRIYSTLDQFNPTSLPGGSALNSVRVVQKLLRKPGSAGYMGAIGDDPRGQVLKELCDKEGLATRFMVAPGQSTGVCAVLINEKERTLCTHLGACGSFRLPEDWTTFASGALIFYATAYTLTATPKNALEVAGYAHGIPNAIFTLNLSAPFCVELYKDAMQSLLLHTNILFGNEEEFAHLAKVHNLVAAEKTALSTANKEHAVEVCTGALRLLTAGQNTGATKLVVMTRGHNPVIAAEQTADGTVVVHEVGVPVVAAEKIVDTNGAGDAFVGGFLYALSQGKTVKQCIMCGNACAQDVIQHVGFSLSFTSLPC"}}, "key": {"[1]": {"compound": "Nc1ncnc2c1ncn2[C@H]1CC[C@@H](CO)O1", "test": "(§1) Inhibitory activity against bovine liver adenosine Kinase; NS, […]=nonsubstrate, noninhibitor/inhibitor", "details": "Bos taurus", "how_it_was_run": "(§2)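 Adenosine kinase purified from bovine liver, 0.38–7.6 μg·mL⁻¹, at 37 °C. Medium: 100 mM Tris HCl pH 7.4, 100 mM KCl, 4.8 mg·mL⁻¹ BSA, 0.5 mM MgCl2, 1 mM ATP, test nucleoside. 5'-Phosphorylation monitored by C-18 HPLC (phosphate pH 6/acetonitrile gradient). Inhibition assessed against 50 μM adenosine.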"}, "[2]": {"compound": "Nc1ncnc2c1ncn2[C@H]1C=C[C@@H](CO)O1", "test": "as §1", "details": "Bos taurus", "how_it_was_run": "as §2"}}, "data": [{"protein": "B1", "values": [{"measurement": "Km", "setting": "[1]", "result": "NS, NI/Ado"}, {"measurement": "Km", "setting": "[2]", "result": "NS, NI/Ado"}]}]}
